Active and inactive are the calls of the source. Non-standard residues stand in square brackets, D forms with d. Residues, ends and D or L forms follow the SMILES beside them. Tpi = O=C(O)[C@@H]1Cc2c([nH]c3ccccc23)CN1
Legend:
[1] = system: Mus musculus; assay: Analgesic activity in ICR mouse assessed as increase in pain threshold at 0.15 mmol/kg, ip after 90 mins by tail flick method (reference value: 7.53 +/- 11.54 %); format: functional
[2] = system: Mus musculus; assay: Analgesic activity in ICR mouse assessed as increase in pain threshold at 0.15 mmol/kg, ip after 30 mins by tail flick method (reference value: 5.03 +/- 10.26 %); format: functional
[3] = system: Mus musculus; assay: Analgesic activity in ICR mouse assessed as increase in pain threshold at 0.15 mmol/kg, ip after 120 mins by tail flick method (reference value: 8.09 +/- 13.28 %); format: functional
[4] = system: Mus musculus; assay: Analgesic activity in ICR mouse assessed as increase in pain threshold at 0.15 mmol/kg, ip after 180 mins by tail flick method (reference value: 8.75 +/- 9.73 %); format: functional
[5] = system: Mus musculus; assay: Analgesic activity in ICR mouse assessed as increase in pain threshold at 0.15 mmol/kg, ip after 150 mins by tail flick method (reference value: 9.02 +/- 12.19 %); format: functional
[6] = system: Mus musculus; assay: Analgesic activity in ICR mouse assessed as increase in pain threshold at 0.15 mmol/kg, ip after 60 mins by tail flick method (reference value: 7.45 +/- 8.03 %); format: functional
[7] = system: Mus musculus; assay: Analgesic activity in ICR mouse assessed as increase in pain threshold at 0.05 mmol/kg, po after 30 mins by tail flick method (reference value: 5.03 +/- 10.26 %); format: functional
[8] = system: Mus musculus; assay: Analgesic activity in ICR mouse assessed as increase in pain threshold at 0.10 mmol/kg, po after 30 mins by tail flick method (reference value: 5.03 +/- 10.26 %); format: functional
[9] = system: Mus musculus; assay: Analgesic activity in ICR mouse assessed as increase in pain threshold at 0.15 mmol/kg, po after 180 mins by tail flick method (reference value: 8.75 +/- 9.73 %); format: functional
[10] = system: Mus musculus; assay: Antiinflammatory activity in ICR mouse assessed as inhibition of xylene-induced ear edema at 0.10 mmol/kg, po administered 30 mins before xylene challenge measured after 2 hrs relative to control; format: functional
Method in brief: (§1)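 Male ICR mice (20 ± 2 g), randomised to test, vehicle (CMC) and aspirin (10 mg/kg oral) groups. Test agents given orally as CMC suspension. After 30 min, 0.03 mL xylene applied to both faces of the right ear, left ear as control. At 2 h mice were killed and 7 mm ear punches weighed. Edema is the right-minus-left weight, and inhibition is taken against vehicle.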

[11] = system: Mus musculus; assay: Analgesic activity in ICR mouse assessed as increase in pain threshold at 0.05 mmol/kg, po after 60 mins by tail flick method (reference value: 7.45 +/- 8.03 %); format: functional
[12] = system: Mus musculus; assay: Antiinflammatory activity in po dosed ICR mouse assessed as inhibition of xylene-induced ear edema administered 30 mins before xylene challenge measured after 2 hrs; format: functional, organism-based; method in brief: as §1
[13] = system: Mus musculus; assay: Analgesic activity in ICR mouse assessed as increase in pain threshold at 0.10 mmol/kg, po after 150 mins by tail flick method (reference value: 9.02 +/- 12.19 %); format: functional
[14] = system: Mus musculus; assay: Antiinflammatory activity in ICR mouse assessed as inhibition of xylene-induced ear edema at 0.15 mmol/kg, po administered 30 mins before xylene challenge measured after 2 hrs relative to control; format: functional; method in brief: as §1
[15] = system: Mus musculus; assay: Analgesic activity in ICR mouse assessed as increase in pain threshold at 0.15 mmol/kg, po after 30 mins by tail flick method (reference value: 5.03 +/- 10.26 %); format: functional
[16] = system: Mus musculus; assay: Analgesic activity in ICR mouse assessed as increase in pain threshold at 0.10 mmol/kg, po after 120 mins by tail flick method (reference value: 8.09 +/- 13.28 %); format: functional
[17] = system: Mus musculus; assay: Analgesic activity in ICR mouse assessed as increase in pain threshold at 0.10 mmol/kg, po after 60 mins by tail flick method (reference value: 7.45 +/- 8.03 %); format: functional
[18] = system: Mus musculus; assay: Analgesic activity in ICR mouse assessed as increase in pain threshold at 0.05 mmol/kg, po after 120 mins by tail flick method (reference value: 8.09 +/- 13.28 %); format: functional
[19] = system: Mus musculus; assay: Analgesic activity in ICR mouse assessed as increase in pain threshold at 0.15 mmol/kg, po after 60 mins by tail flick method (reference value: 7.45 +/- 8.03 %); format: functional
[20] = system: Mus musculus; assay: Analgesic activity in ICR mouse assessed as increase in pain threshold at 0.15 mmol/kg, po after 90 mins by tail flick method (reference value: 7.53 +/- 11.54 %); format: functional
[21] = system: Mus musculus; assay: Analgesic activity in ICR mouse assessed as increase in pain threshold at 0.05 mmol/kg, po after 150 mins by tail flick method (reference value: 9.02 +/- 12.19 %); format: functional
[22] = system: Mus musculus; assay: Analgesic activity in ICR mouse assessed as increase in pain threshold at 0.10 mmol/kg, po after 90 mins by tail flick method (reference value: 7.53 +/- 11.54 %); format: functional
[23] = system: Mus musculus; assay: Analgesic activity in ICR mouse assessed as increase in pain threshold at 0.15 mmol/kg, po after 120 mins by tail flick method (reference value: 8.09 +/- 13.28 %); format: functional
[24] = system: Mus musculus; assay: Analgesic activity in ICR mouse assessed as increase in pain threshold at 0.05 mmol/kg, po after 90 mins by tail flick method (reference value: 7.53 +/- 11.54 %); format: functional
[25] = system: Mus musculus; assay: Analgesic activity in ICR mouse assessed as increase in pain threshold at 0.10 mmol/kg, po after 180 mins by tail flick method (reference value: 8.75 +/- 9.73 %); format: functional
[26] = system: Mus musculus; assay: Analgesic activity in ICR mouse assessed as increase in pain threshold at 0.05 mmol/kg, po after 180 mins by tail flick method (reference value: 8.75 +/- 9.73 %); format: functional
[27] = system: Mus musculus; assay: Antiinflammatory activity in ICR mouse assessed as inhibition of xylene-induced ear edema at 0.05 mmol/kg, po administered 30 mins before xylene challenge measured after 2 hrs relative to control; format: functional; method in brief: as §1
[28] = system: Mus musculus; assay: Analgesic activity in ICR mouse assessed as increase in pain threshold at 0.15 mmol/kg, po after 150 mins by tail flick method (reference value: 9.02 +/- 12.19 %); format: functional
[29] = system: Rattus norvegicus; assay: Antiinflammatory activity in mesenteric ischemia/reperfusion injury Wistar rat model assessed as reduction of focal denudation of epithelium villi at 20 mg/kg, ip administered 15 mins before and 1 hr after initiation of reperfusion by hematoxylin-eosin staining; format: functional, organism-based; design: dose 20 mg/kg
Method in brief: (§2)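 Male Wistar rats (250–300 g) under pentobarbital (80 mg/kg ip) at 37 °C. Drug 20 mg/kg ip 15 min before reperfusion and 1 h into reperfusion, saline to other groups. Terminal ileum (10 mm) snap-frozen, cut at 4–5 µm by cryostat, stained with H&E, and viewed by light microscopy.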

[30] = system: Rattus norvegicus; assay: Antioxidant activity in mesenteric ischemia/reperfusion injury Wistar rat model ileum assessed as restoration of glutathione levels at 20 mg/kg, ip administered 15 mins before and 1 hr after initiation of reperfusion by Beutler's method; format: functional, organism-based; design: dose 20 mg/kg
Method in brief: (§3)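 Dosing 20 mg/kg ip 15 min before and 1 h after reperfusion onset. Intestinal MDA measured by the Beuge and Aust method as nmol/g tissue, and GSH by the Beutler method as µmol/g tissue.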

[31] = system: Rattus norvegicus; assay: Antiinflammatory activity in mesenteric ischemia/reperfusion injury Wistar rat model ileum assessed as reduction of mucosal damage at 20 mg/kg, ip administered 15 mins before and 1 hr after initiation of reperfusion by hematoxylin-eosin staining; format: functional, organism-based; design: dose 20 mg/kg; method in brief: as §2
[32] = system: Rattus norvegicus; assay: Antioxidant activity in mesenteric ischemia/reperfusion injury Wistar rat model assessed as decrease of myeloperoxidase activity in intestinal tissue at 20 mg/kg, ip administered 15 mins before and 1 hr after initiation of reperfusion; format: functional, organism-based; design: dose 20 mg/kg
[33] = system: Rattus norvegicus; assay: Antioxidant activity in mesenteric ischemia/reperfusion injury Wistar rat model ileum assessed as decrease of malondialdehyde levels at 20 mg/kg, ip administered 15 mins before and 1 hr after initiation of reperfusion by Beuge's method; format: functional, organism-based; design: dose 20 mg/kg; method in brief: as §3

Compound | Activity [7] | Activity [8] | Activity [9] | inhibition in vivo at 100 µmol/kg [10] | Activity [11] | inhibition [12] | Activity [13] | inhibition in vivo at 150 µmol/kg [14] | Activity [15] | Activity [16] | Activity [17] | Activity [18] | Activity [19] | Activity [20] | Activity [21] | Activity [22] | Activity [23] | Activity [24] | inhibition in vivo at 50 µmol/kg [27] | Activity [28] | further results
CN1CC[C@]23c4c5ccc(O)c4O[C@H]2[C@@H](O)C=C[C@H]3[C@H]1C5 [MORPHINE] | – | – | – | – | – | – | – | – | – | – | – | – | – | – | – | – | – | – | – | – | Activity [1]: 139.03%; Activity [2]: 142.2%; Activity [3]: 98.78%; Activity [4]: 57.43%; Activity [5]: 64.55%; Activity [6]: 175.78%
NCCCC[C@H](NC(=O)[C@@H]1Cc2c([nH]c3ccccc23)CN1)C(=O)N[C@@H](Cc1ccccc1)C(=O)N[C@@H](Cc1c[nH]c2ccccc12)C(=O)O (H-[Tpi]KFW-OH) | 11.55% | 32.32% | 25.69% | 45.4% | 26.54% | Dose-dependent effect | 21.39% | 55.2% | 44.27% | 23.08% | 34.48% | 18.99% | 52.22% | 54.39% | 15.43% | 38.33% | 41.28% | 23.58% | 28.3% | 29.04% | Activity [25]: 14.38%; Activity [26]: 9.06%
CC(C)C[C@H](NC(=O)[C@@H]1Cc2c([nH]c3ccccc23)CN1)C(=O)N[C@@H](Cc1ccccc1)C(=O)N[C@@H](Cc1c[nH]c2ccccc12)C(=O)O (H-[Tpi]LFW-OH) | 29.22% | 35.41% | 18.86% | 49.6% | 23.45% | Dose-dependent effect | 22.13% | 60.7% | 48.25% | 25.45% | 37.65% | 17.97% | 59.37% | 44.67% | 8.23% | 32.73% | 34.55% | 20.65% | 38.7% | 25.46% | Activity [29]: Active; Activity [30]: Active; Activity [31]: Active; Activity [25]: 13.42%; Activity [32]: Active; Activity [33]: Active; Activity [26]: 7.46%
N=C(N)NCCC[C@H](NC(=O)[C@@H]1Cc2c([nH]c3ccccc23)CN1)C(=O)N[C@@H](Cc1ccccc1)C(=O)N[C@@H](Cc1c[nH]c2ccccc12)C(=O)O (H-[Tpi]RFW-OH) | – | – | 21.55% | 26.5% | – | Dose-dependent effect | – | 57% | 38.16% | – | – | – | 35.13% | 46.08% | – | – | 37.12% | – | 11.3% | 29.38% | –
